Source: PubChem BioAssay
This is a sample that favours compounds with a hit; in the whole collection about 2.1% have one here.
Cardio protect = modulators protecting cardiomyocytes from myocardial damage; H9c2 cardiomyocytes, H2O2 injury protection, ATPLite, 2 h; protection from H2O2 cell death, % at 20 µM; actives 0.63% (n = 360,000); AID 588492;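 active = compounds giving at least 50% protection of heart cells from peroxide-induced death in the single-dose screen, raw or plate-pattern-corrected value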;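 note: 0% = DMSO wells with peroxide and 100% = DMSO wells without peroxide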
iPSC survival up = increases survival of single human iPS cells. hiPSC single-cell survival, ATPlite luminescence; 100% = ROCK inhibitor wells, 0% = DMSO. survival enhancement, % at 20 µM. actives 0.044% (n = 360,000). AID 602274; in the data active = survival enhancement above about 18%;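 note: cells exposed to compounds for 16 hours before the ATP read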
beta cell repl = MIN6 beta-cell proliferation induction; MIN6 cells proliferation, ATPlite luminescence, 48 h; cells starved in 0.2% serum; 100% = growth in 10% serum; proliferation, % at 10 µM; actives 0.29% (n = 330,000); AID 2380;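 active = compounds whose signal lies at least 3.5 SD above the mean of all wells on their plate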;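 note: 0% = DMSO-treated cells in low-serum medium and 100% = 10% serum control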
UCH37 DUB inh = human UCH37 deubiquitinating enzyme inhibition; Q9Y5K5; purified proteasome/UCH37, Ub-AMC cleavage fluorescence; inhibition, % (test concentration not listed); actives 0.33% (n = 330,000);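 active = mean inhibition over replicate wells above about 20%, limit read from the data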;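 note: 0% = compound-free wells with enzyme and 100% = wells lacking proteasome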
Target sequence (Q9Y5K5 whole entry, looked up): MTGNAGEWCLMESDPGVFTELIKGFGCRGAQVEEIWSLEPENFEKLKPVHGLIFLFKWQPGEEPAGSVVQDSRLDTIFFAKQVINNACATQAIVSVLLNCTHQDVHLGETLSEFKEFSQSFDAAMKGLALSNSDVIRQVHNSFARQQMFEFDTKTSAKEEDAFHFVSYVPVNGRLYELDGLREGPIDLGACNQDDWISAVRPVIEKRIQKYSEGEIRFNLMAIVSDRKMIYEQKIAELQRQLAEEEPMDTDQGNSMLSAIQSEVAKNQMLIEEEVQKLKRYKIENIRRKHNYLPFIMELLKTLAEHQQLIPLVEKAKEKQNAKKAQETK
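System: Proteasome-associated human UCH37 deubiquitinase; Input: 0.15 nM proteasome in added enzyme buffer; Also added: Ub-AMC substrate from 1 µM stock; Incubation: 30 min compound-proteasome preincubation then 25 min substrate reaction, room temperature; Detection: fluorescence, ex 355 nm, em 460 nm; Read-out: % inhibition of Ub-AMC cleavage fluorescence; Benchmarks: no-proteasome and no-compound wells.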
CRFR2-BP antag = blocks CRF-induced signaling of the CRF-BP/CRF-R2 complex; AID 588475; inhibition, % at 11.8 µM; actives 0.59% (n = 350,000); HEK293 CRF-R2/CRF-BP, CRF-induced calcium fluorescence;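 active = inhibition of the ligand-induced calcium signal above about 50% at the single tested concentration, limit read from the data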
CRFBP-R2 agonist = CRF-BP/CRF-R2 complex agonism | HEK293 CRF-R2/CRF-BP, calcium dye fluorescence (FLIPR); percent of saturating CRF peptide response | activation, % at 13.2 µM | actives 0.46% (n = 350,000) | AID 588473;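 active = activation of at least 50%, plus an integration ratio under a set limit after plate pattern correction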;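 note: plate controls were neutral control wells without compound for no effect and CRF at EC100 for full effect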
UCH37 reconfirm = confirmation of human UCH37 deubiquitinating enzyme inhibitors. shares compounds with UCH37 DUB inh. Proteasome-bound UCH37, Ub-AMC cleavage fluorescence. inhibition, % at 20 µM. actives 27% (n = 480);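 active = average inhibition over replicates above about 50%, so the earlier screening hit is confirmed, limit read from the data; inactive = the rest, counted as false positives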;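 note: based on cleavage rate fitted by regression over a 30 min kinetic read; 0% = proteasome plus Ub-AMC and 100% = Ub-AMC without proteasome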
Numbers without * were called inactive; x = not tested or not shown.

SMILES	Cardio protect	iPSC survival up	beta cell repl	UCH37 DUB inh	CRFR2-BP antag	CRFBP-R2 agonist	UCH37 reconfirm
O=C1C(C2=C(O)c3ccccc3C2=O)=Nc2ccccc21	-16	0	-7	85*	2	2	103*
NC1=CC(=O)C(=O)c2ccccc21	-10	0	x	44*	-30	2	58*
CN1C(=O)/C(=C\C=C2/CCCN2C)N(C)C1=S	-3	0	0	39*	-1	2	31
O=C(CN(Cc1ccccc1Cl)S(=O)(=O)c1ccc(Cl)cc1)NN=Cc1ccc(C(=O)O)cc1	x	x	x	3	x	x	x
COC(=O)C1=C(C(=O)OC)[C@@H]2N(C)c3ccccc3[C@@]23C[C@@H](C(=O)OC)N(C(=O)CC(C)C)C3=N1	10	-2	-2	42*	1	0	2
O=[N+]([O-])c1ccc(O)c(C=NNc2ccc(S(=O)(=O)O)cc2)c1	0	3	x	25*	11	-5	15
CCC(=NNc1ccccc1Cl)c1cnnc(-c2ccccc2)n1	x	x	x	5	x	x	x
O=C(NC1(O)C(=O)c2ccccc2C1=O)c1ccc(C(F)(F)F)cc1	4	0	2	79*	11	-2	69*
COc1ccc(C=NN2CCN(C)CC2)c(OC)c1OC	x	x	x	1	x	x	x
CCOC(=O)C(=NNc1ccccc1)Sc1nnc(CCc2ccccc2)n1-c1ccccc1	x	x	x	4	x	x	x
Cn1cccc1C=NNC(=O)Cc1cccc2ccccc12	x	x	x	4	x	x	x
CCCc1nc2ccccc2c(C(=O)OC(C)C(=O)NCc2ccc3c(c2)OCO3)c1CC (stereo not drawn)	2	0	-2	6	25	8	x
COc1cccc(NC2=C(Cl)C(=O)OC2OC(=O)c2ccco2)c1 (stereo not drawn)	9	0	-5	37*	14	-1	5
Cc1ccc(S(=O)(=O)N(C)N=Cc2ccc(N(C)C)cc2)cc1	x	x	x	4	x	x	x
Cc1ccc(N=C2NC(=O)/C(=C/c3cccn3C)S2)cc1	-8	-1	-3	8	10	1	x
Cc1[nH][nH]c(=O)c1C(c1ccc(-c2ccc(Cl)c(C(=O)O)c2)o1)c1c(C)[nH][nH]c1=O	-7	1	x	30*	3	0	44
COc1ccccc1C=NNC(=O)c1c(-c2ccccc2)noc1C	x	x	x	4	x	x	x
N#Cc1c(-c2ccco2)cc(C2CC2)nc1N	24	0	-2	-153	15	-3	x
O=C(CSC(=S)N1CCCCC1)c1ccccc1	-17	-2	-2	39*	-13	-2	12
C[n+]1ccc(C=NNc2nc(Cl)c(C#N)c(Cl)c2Cl)cc1	x	x	x	25*	x	x	32
CN1CCN(C2=CC3=CC(=C(C#N)C#N)CCC3CC2)CC1 (stereo not drawn)	34	0	x	26*	-172	241*	15
COc1cc(Cl)c(NC2=CC(=O)C(=O)c3ccccc32)c(OC)c1	-30	-1	-7	54*	11	-1	15
O=C(CN1CCOCC1)NN=C/C(Br)=C\c1ccccc1	x	x	x	4	x	x	x
COc1cccc(C=NNc2ncc(C(F)(F)F)cc2Cl)c1O	x	x	x	1	x	x	x
Cc1ccc(N2CC(C(=O)NCCC3=CCCCC3)CC2=O)cc1 (stereo not drawn)	1	0	-6	41*	15	-1	55*
SMILES	Cardio protect	iPSC survival up	beta cell repl	UCH37 DUB inh	CRFR2-BP antag	CRFBP-R2 agonist	UCH37 reconfirm
Cc1ccc([C@H]2C(C(=O)O)=CC[C@@H](c3cccc(C)c3)N2S(=O)(=O)c2ccc(C)cc2)cc1	-4	1	-4	-1	12	-1	x
Brc1ccc(Nc2nc3ccccc3n3nnnc23)cc1	x	x	3	x	x	x	x
COCCCN1Cc2cccc(C(=O)O)c2C1=O	2	1	0	0	14	-7	x
O=C(O)c1cc(C(=O)C2CCCCC2)c[nH]1	12	-1	-3	2	7	-1	x
CCCC[n+]1ccn(C2=C([O-])c3ccccc3C(=O)/C2=N\S(=O)(=O)c2ccccc2)c1	-30	-5	-3	41*	8	-2	32
Cc1[nH][nH]c(=O)c1C(c1c(C)[nH][nH]c1=O)c1cn(Cc2ccc(Cl)c(Cl)c2)c2ccccc12	-14	-2	x	47*	-41	-2	24
CCOC(=O)c1c(C)[nH]c(C(C)=NO)c1C	x	x	x	4	x	x	x
COc1ccc(N2C(=O)[C@@H]3[C@H](C2=O)[C@H]2c4ccccc4C=CN2[C@@H]3C(C)=O)cc1	-1	0	x	37*	-6	15	-2
COc1ccc(NC(=S)NN=Cc2ccc(F)c(F)c2)cc1	x	x	x	2	x	x	x
C=CCN(c1ccccc1)S(=O)(=O)c1cccc(C(=O)NNC(=O)c2ccccc2O)c1	28	3	-5	-2	6	-1	x
O=C1c2ccccc2-c2nc3ccccc3nc21	-4	13	-3	45*	2	-1	23
COc1ccc(/C=C(\C#N)C(=O)NCC2CCCO2)cc1OC (stereo not drawn)	2	4	-3	5	-1	-1	x
O=C1NN(c2cccc(Br)c2)C(=O)/C1=C/c1ccc(-c2cc([N+](=O)[O-])ccc2O)o1	-2	1	-4	31*	-20	-7	67*
COc1cc(OC)c(C=NN2CCN(c3ccccc3OC)CC2)c(OC)c1	x	x	x	1	x	x	x
CCn1c(Cc2ccccc2)nnc1SCC(=O)c1cccc([N+](=O)[O-])c1	-1	0	-2	0	-4	-1	x
CCOC(=O)c1sc(=S)n(CC)c1N	1	3	0	52*	-1	-1	25
CCOC(=O)c1c(-c2ccc(-c3ccccc3)cc2)csc1NC(=O)CNCCN(C)C	-21	0	-5	25*	-3	0	84*
C=CCOC(=O)Nc1ccc(Cl)cc1NC(=O)OCC=C	2	-2	-1	5	19	-2	x
CC(=O)Oc1c(Br)cc(N(C(C)=O)S(=O)(=O)c2ccccc2)c2ccccc12	-17	0	-5	36*	2	-6	9
O=C(/C=C/c1ccccc1)N/C(=C/c1ccccc1)C(=O)N1CCOCC1	0	-2	0	45*	3	0	4
CC1(C)Cc2ccccc2C(c2cc3ccccc3oc2=O)=N1	5	1	0	36*	10	-3	-4
Cc1c(C=NNC(=O)c2ccc([N+](=O)[O-])cc2)cnn1C	x	x	x	5	x	x	x
CNC1=C(N(C(C)=O)c2ccc(Br)cc2)C(=O)c2ccccc2C1=O	-13	-3	x	51*	3	-1	74*
NC(=O)COc1ccc(C=NNC(=O)CC(=O)NCCc2ccccc2)cc1	x	x	x	0	x	x	x
C/C(=C/c1oc2ccc(O)cc2c1[N+](=O)[O-])N(C)C	13	0	2	9	30	-18	x
